Consider one compound from ChEMBL document CHEMBL1155379, “Effect of 3'-end capping of aptamer with various 2',4'-bridged nucleotides: Enzymatic post-modification toward a practical use of polyclonal aptamers” (Bioorg Med Chem Lett, 2010).

Series [1] is described as follows: Chemical stability in presence of snake venom phosphodiesterase 1 assessed as oligonucleotide degradation after 120 mins by PAGE. The format is physicochemical. To be noted: 2 h.
A short description of series [2]: Chemical stability in presence of 80% (v/v) human serum assessed as intact compound remaining after 8 hrs by PAGE. The class given is physicochemical. The settings on record: read-out: Stability. Put shortly:
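Aptamer incubated in 80% v/v human serum at 37 °C for 8 h; intact full-length aptamer remaining quantified.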

The target of series [3] is Prothrombin (Homo sapiens, UniProt P00734). As to the kind of experiment: Binding affinity to human thrombin after 30 mins by non-equilibrium capillary electrophoresis. Put shortly:
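Capillary electrophoresis of aptamer–thrombin mixtures: aptamer 1 nM with thrombin 4 nM in 20 mM Tris-HCl (1 mM MgCl2) pH 7.4 sample buffer; running buffer 100 mM sodium borate pH 8.35; separation +12 kV, injection 0.5 psi × 7.8 s. Kd derived from binding saturation curves over varied thrombin concentrations.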

`C=C1NC(=O)C(C)=CN1[C@H]1C[C@H](OP(=O)(O)OC[C@H]2O[C@@H](n3cnc4c(=O)[nH]c(N)nc43)[C@H](O)[C@@H]2OP(=O)(O)OC[C@H]2O[C@@H](n3cnc4c(N)ncnc43)[C@H](O)[C@@H]2OP(=O)(O)OC[C@H]2O[C@@H](n3ccc(N)nc3=O)[C@H](O)[C@@H]2OP(=O)(O)OC[C@H]2O[C@@H](n3cc(C)c(=O)[nH]c3=O)C[C@@H]2OP(=O)(O)OC[C@]23O[C@@H](n4cc(C)c(=O)[nH]c4=O)[C@H](OCOC2c2ccccc2)[C@@H]3O)[C@@H](COP(=O)(O)O[C@H]2[C@@H](O)[C@H](n3cnc4c(=O)[nH]c(N)nc43)O[C@@H]2COP(=O)(O)O[C@H]2[C@@H](O)[C@H](n3cnc4c(=O)[nH]c(N)nc43)O[C@@H]2COP(=O)(O)O[C@H]2[C@@H](O)[C@H](n3cnc4c(=O)[nH]c(N)nc43)O[C@@H]2COP(=O)(O)O[C@H]2[C@@H](O)[C@H](n3cnc4c(=O)[nH]c(N)nc43)O[C@@H]2COP(=O)(O)O[C@H]2C[C@H](n3cc(C)c(=O)[nH]c3=O)O[C@@H]2COP(=O)(O)O[C@H]2C[C@H](n3cc(C)c(=O)[nH]c3=O)O[C@@H]2COP(=O)(O)O[C@H]2[C@@H](O)[C@H](n3cnc4c(=O)[nH]c(N)nc43)O[C@@H]2COP(=O)(O)O[C@H]2[C@@H](O)[C@H](n3cnc4c(=O)[nH]c(N)nc43)O[C@@H]2COP(=O)(O)O[C@H]2[C@@H](O)[C@H](n3cnc4c(N)ncnc43)O[C@@H]2COP(=O)(O)O[C@H]2[C@@H](O)[C@H](n3ccc(N)nc3=O)O[C@@H]2COP(=O)(O)O[C@H]2[C@@H](O)[C@H](n3cnc4c(=O)[nH]c(N)nc43)O[C@@H]2COP(=O)(O)O[C@H]2[C@@H](O)[C@H](n3cnc4c(=O)[nH]c(N)nc43)O[C@@H]2COP(=O)(O)O[C@H]2[C@@H](O)[C@H](n3cnc4c(=O)[nH]c(N)nc43)O[C@@H]2COP(=O)(O)O[C@H]2[C@@H](O)[C@H](n3cnc4c(N)ncnc43)O[C@@H]2COP(=O)(O)O[C@H]2C[C@H](n3cc(C)c(=O)[nH]c3=O)O[C@@H]2COP(=O)(O)O[C@H]2[C@@H](O)[C@H](n3cnc4c(=O)[nH]c(N)nc43)O[C@@H]2COP(=O)(O)O[C@H]2[C@@H](O)[C@H](n3cnc4c(=O)[nH]c(N)nc43)O[C@@H]2COP(=O)(O)O[C@H]2C[C@H](n3cc(C)c(=O)[nH]c3=O)O[C@@H]2COP(=O)(O)O[C@H]2[C@@H](O)[C@H](n3cnc4c(=O)[nH]c(N)nc43)O[C@@H]2COP(=O)(O)O[C@H]2[C@@H](O)[C@H](n3ccc(N)nc3=O)O[C@@H]2COP(=O)(O)O[C@H]2[C@@H](O)[C@H](n3ccc(N)nc3=O)O[C@@H]2COP(=O)(O)O[C@H]2C[C@H](n3cc(C)c(=O)[nH]c3=O)O[C@@H]2COP(=O)(O)O[C@H]2[C@@H](O)[C@H](n3cnc4c(=O)[nH]c(N)nc43)O[C@@H]2COP(=O)(O)O[C@H]2[C@@H](O)[C@H](n3cnc4c(N)ncnc43)O[C@@H]2COc2ccc3c(c2)Oc2cc(O)ccc2C32OC(=O)c3ccccc32)O1` (stereo partly drawn): the Stability entry in series [1] is given as “Stable”. Moreover, the remaining at 8 h in series [2] was 20%. Further, the Kd – broadly, the constant that tells how readily two partners part at equilibrium – in series [3] turned out to be 0.28 nM.
